Measured values from different studies.
CDK7 with cyclin H: Cyclin-dependent kinase 7, with cyclin H (CDK7, Homo sapiens, UniProt P50613)
MTNR1B: Melatonin receptor type 1B (MTNR1B, Homo sapiens, UniProt P49286)
BAZ1A: Bromodomain adjacent to zinc finger domain protein 1A (BAZ1A, Homo sapiens, UniProt Q9NRL2)

| Compound | target | assay | system | setting | measurement | result |
| --- | --- | --- | --- | --- | --- | --- |
| COc1cc2c(NC3CCN(C(C)C)CC3)nc(C3CCCCC3)nc2cc1OCCCN1CCCC1 | Histone-lysine N-methyltransferase EHMT2 (EHMT2, Homo sapiens, UniProt Q96KQ7) | thermal stability, DSF | – | 100 µM | ΔTm | 4 °C |
| COc1ccc2cc3[n+](cc2c1OC)CCc1cc2c(cc1-3)OCO2 | CDK7 with cyclin H | enzyme activity, inhibitor, ADP detection | – | 10 µM | inhibition | 22.3% |
| CCc1ccc2scc(CCNC(C)=O)c2c1 | MTNR1B | cAMP, agonist, TR-FRET | CHO-K1 | 20 min | Emax | 75% |
| C=C1CC[C@@H]2[C@](C)(CO)[C@H](O)CC[C@@]2(C)[C@@H]1C/C=C1/C(=O)OC[C@H]1O | CDK7 with cyclin H | enzyme activity, inhibitor, ADP detection | – | 10 µM | inhibition | 34.6% |
| Cc1ccc(S(=O)(=O)NCC(=O)N2CCC[C@H]2C(=O)N[C@@H](CCCN=C(N)N)C(=O)Nc2ccc([N+](=O)[O-])cc2)cc1 | Prothrombin (F2, Homo sapiens, UniProt P00734) | enzyme activity, substrate, absorbance | – | – | Km | 26.3 µM |
| CCC(=O)NC1Cc2ccccc2C(c2ccccc2)C1 (centres unmarked) | MTNR1B | GTPγS binding, agonist, radiometric | – | cell membranes | Emax | 34% |
| Cc1cnc(Nc2ccc(OCCN3CCCC3)cc2)nc1Nc1cccc(S(=O)(=O)NC(C)(C)C)c1 | BAZ1A | thermal stability, DSF | – | 10 µM | ΔTm | 0.23 °C |
| COc1ccc2ncn(CCNC(C)=O)c2c1 | MTNR1B | GTPγS binding, agonist, radiometric | – | cell membranes | Emax | 89% |
| COc1cc(/C=C/C(=O)O)ccc1O | CDK7 with cyclin H | enzyme activity, inhibitor, ADP detection | – | 10 µM | inhibition | -9.7% |
| c1ccc(-c2nc(NCC(c3ccccc3)c3ccccc3)c3ccccc3n2)cc1 | Sodium-dependent dopamine transporter (Slc6a3, Rattus norvegicus, UniProt P23977) | transporter uptake, inhibitor, radiometric | – | 12.8 µM | remaining activity | 30% |
| Oc1ccc(-c2nc(-c3ccncc3)c(-c3ccc(F)cc3)[nH]2)cc1 | BAZ1A | thermal stability, DSF | – | 10 µM | ΔTm | 0.34 °C |
| CN(C)C1CCN(CC#Cc2nn(C3CCCC3)c3nc(NCc4ccccc4)ncc23)C1 (centres unmarked) | Death-associated protein kinase 1 (DAPK1, Homo sapiens, UniProt P53355) | enzyme activity, inhibitor, FRET | – | 10 µM | inhibition | 7% |
| COc1cc2c(CCNC(C)=O)c[nH]c2cc1I | MTNR1B | β-arrestin recruitment, agonist | MT2 | 90 min | Emax | 101% |
| O=c1cc(CO)occ1O | CDK7 with cyclin H | enzyme activity, inhibitor, ADP detection | – | 10 µM | inhibition | 21.3% |
